Assay outcomes from PubChem BioAssay.
Xi reactivation: activators of inactive X chromosome reactivation, primary screen, imaging, XiGFP fibroblasts, GFP high-content imaging, set 2 | activation, % at 7.58 µM | AID 743238, 2013 | XiGFP mouse fibroblasts, % GFP-positive cells imaging, 3 d; cells co-treated with 5-aza-dC sensitizer; scaled so ellipticine positive control = 100% | hit rate 0.055% among 360,000;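 active = mean normalized replicate activation at least 10% and every replicate at or above 10%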;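 note: 0% = median of on-plate neutral control wells and 100% = ellipticine 6 µM median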
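Assay system: SV40-immortalized XiGFP fibroblast cells, line 68-5-11; buffer or medium: DMEM plus 5-aza-dC sensitizer; compound: one concentration, pinned; timing: compounds 3 days, fix/stain 15 min at room temperature; benchmarks: positive control ellipticine, 6 µM final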
FN deposition inh: inhibitors of fibronectin matrix deposition, primary screen, AH1F cells, Alexa488-fibronectin fluorescence, plate reader. AH1F fibroblasts, overnight. inhibition, % at 12.6 µM. hit rate 0.086% among 350,000;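 active = mean inhibition across replicates of 30% or more, regardless of how many single replicates reach that level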;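 note: positive control wells lacked labelled fibronectin entirely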
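Schedule: 1 h cell adhesion before compound, then overnight fibronectin incubation; test system: AH1F fibroblast monolayer depositing Alexa488-labelled fibronectin into matrix; quantity: 10000 AH1F cells per well; probe or stimulus: fluorescent fibronectin at 24 nM final; signal: fluorescence, ex 485 nm, em 525 nm; evaluation: percent inhibition as loss of matrix-bound fibronectin fluorescence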
ARNT-TACC3 inh: disruptors of ARNT/TACC3 protein interaction, primary screen, biochemical, AlphaScreen, single concentration; Transforming acidic coiled-coil-containing protein 3 (Homo sapiens), Q9Y6A5; AlphaScreen His-ARNT PAS-B/GST-TACC3 binding, luminescence; TACC3 fragment carries E629A point mutation; inhibition, % at 9.99 µM; hit rate 0.66% among 390,000; AID 623870, 2012;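 active = mean inhibition of replicates at least 50% and at least half of replicates each reaching 50%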;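 note: 0% = complete ARNT plus TACC3 wells and 100% = ARNT alone without TACC3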
FGF22 binding: binders of human FGF22 protein, primary screen, FGF22 synaptogenesis inhibitor project, biophysical, thermal shift, single point | Fibroblast growth factor 22 (Homo sapiens), Q9HCT0 | recombinant FGF22 thermal shift, SYPRO orange fluorescence; percent of sucrose octasulfate shift, DMSO zero | activity (Tm shift, normalised), % at 9.99 µM | hit rate 1.5% among 340,000 | AID 651658, 2012;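 active = mean Tm shift, scaled 0 neutral to 100 positive control, at about 1.3% or above, every replicate too, limit read from the data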
Target sequence (Q9HCT0 whole entry, looked up): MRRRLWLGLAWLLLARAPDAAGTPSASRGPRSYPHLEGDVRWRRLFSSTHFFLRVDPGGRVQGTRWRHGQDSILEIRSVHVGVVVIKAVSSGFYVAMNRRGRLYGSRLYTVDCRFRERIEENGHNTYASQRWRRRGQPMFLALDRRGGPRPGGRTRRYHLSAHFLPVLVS
SIRT5 inh: SIRT5 desuccinylase inhibitors, primary screen, biochemical, fluorescence imaging, single point, set 5; NAD-dependent protein deacylase sirtuin-5, mitochondrial (Homo sapiens), Q9NXA8; Purified SirT5, succinyl-peptide AMC, trypsin-coupled fluorescence; inhibition, % at 15 µM; hit rate 1.1% among 330,000; in the data active = inhibition above about 15%
Target sequence (Q9NXA8 whole entry, looked up): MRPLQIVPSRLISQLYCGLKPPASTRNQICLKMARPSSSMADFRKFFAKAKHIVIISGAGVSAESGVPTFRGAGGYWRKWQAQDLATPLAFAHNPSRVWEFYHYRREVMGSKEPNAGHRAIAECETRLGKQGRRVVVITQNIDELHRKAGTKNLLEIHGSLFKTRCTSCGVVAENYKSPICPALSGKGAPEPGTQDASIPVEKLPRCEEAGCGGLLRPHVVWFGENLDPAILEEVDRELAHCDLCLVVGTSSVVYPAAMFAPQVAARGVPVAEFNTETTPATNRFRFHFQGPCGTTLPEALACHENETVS
DENV2 CPE: inhibitors of DENV2 cytopathic effect, primary screen, cell-based, plate reader, single concentration | hit rate 1.7% among 350,000 | CPE inhibition, % at 9.99 µM | DENV2-infected cells, cytopathic effect rescue; in the data active = CPE inhibition above about 20%, passing the limit was not always enough; tested in BHK-21 cells;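 note: 0% = median of neutral control wells and 100% = median of positive control wells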
Starred values were filed as active, the others as inactive; ! = not confirmed by another sample. Shown are actives, neighbours in structure and some others; about 3.8% of the full set was active somewhere.

Results for C[C@@H]1CN([C@H](C)CO)C(=O)c2cc(NS(=O)(=O)c3cn(C)cn3)ccc2O[C@H]1CN(C)C(=O)Nc1ccccc1 ?
Xi reactivation: 0.0; FN deposition inh: 4.9; ARNT-TACC3 inh: -1.5; FGF22 binding: -0.2; SIRT5 inh: 23.1*!; DENV2 CPE: 12.9

What do the screens show for `C[C@H](CO)N1C[C@H](C)[C@H](CN(C)C(=O)Nc2ccc(F)cc2)Oc2ncc(C3=CCCCC3)cc2C1=O`?
Xi reactivation: 0.7; FN deposition inh: -7.0; ARNT-TACC3 inh: 1.4; FGF22 binding: -0.3; SIRT5 inh: -1.7; DENV2 CPE: 32.5*

What do the screens show for `Cc1[nH]n(-c2ccccc2)c(=O)c1C=NCc1ccncc1`?
Xi reactivation: -0.1; FN deposition inh: -7.7; ARNT-TACC3 inh: 19.6*; FGF22 binding: -0.4; SIRT5 inh: 0.6; DENV2 CPE: 8.2

Results for Cc1ccc(C)c(S(=O)(=O)N2CCCOC2CNC(=O)C(=O)NCCc2ccccc2)c1 (centres undefined) ?
Xi reactivation: 0.0; FN deposition inh: 2.5; ARNT-TACC3 inh: -1.5; FGF22 binding: 0.0; SIRT5 inh: 3.1; DENV2 CPE: -1.7

How did Nc1nc(-c2ccccn2)nc(N)c1Cc1c(F)cccc1Cl do in these assays?
Xi reactivation: 0.0; FN deposition inh: -7.6; SIRT5 inh: -3.7; DENV2 CPE: 0.4

How did Cc1ccc(S(=O)(=O)c2nnn3c2nc(N2CCOCC2)c2ccccc23)c(C)c1 do in these assays?
Xi reactivation: 0.1; FN deposition inh: 7.5; ARNT-TACC3 inh: -4.6; FGF22 binding: 0.0; SIRT5 inh: -1.8; DENV2 CPE: -3.4

What do the screens show for `CC(C)Oc1cccc(C(=O)NC(=S)Nc2cccc(NC(=O)c3ccccc3Cl)c2)c1`?
Xi reactivation: 0.1; FN deposition inh: 10.9; ARNT-TACC3 inh: 48.6*; FGF22 binding: 0.0; SIRT5 inh: -0.3; DENV2 CPE: 5.8

What do the screens show for `C[C@H]1CCCCO[C@H](CN(C)C(=O)Nc2ccc(F)cc2)[C@@H](C)CN([C@@H](C)CO)C(=O)c2cc(NS(=O)(=O)c3cccs3)ccc2O1`?
Xi reactivation: -0.7; ARNT-TACC3 inh: -2.4; FGF22 binding: -0.1; SIRT5 inh: 7.7; DENV2 CPE: 26.6*

What do the screens show for `CSCCC(NS(=O)(=O)c1ccc2c(c1)c(=O)n(C)c(=O)n2C)C(=O)NC1CCN(Cc2ccccc2)CC1` (centres undefined)?
Xi reactivation: 0.0; FN deposition inh: 9.5; ARNT-TACC3 inh: -6.9; FGF22 binding: 0.7; SIRT5 inh: 1.6; DENV2 CPE: inconclusive

How did Cc1noc(C)c1NC(=O)N(C)C[C@@H]1Oc2ccc(NS(=O)(=O)c3cccs3)cc2C(=O)N([C@H](C)CO)C[C@H]1C do in these assays?
Xi reactivation: 0.1; ARNT-TACC3 inh: -36.6; FGF22 binding: -0.4; SIRT5 inh: -1.9; DENV2 CPE: -9.2

Results for C[C@H](CO)N1C[C@H](C)[C@H](CN(C)S(=O)(=O)c2cccs2)OCCCC[C@H](C)Oc2ccc(NS(=O)(=O)c3ccc(Cl)cc3)cc2C1=O ?
Xi reactivation: -0.1; FN deposition inh: -2.3; ARNT-TACC3 inh: -11.8; FGF22 binding: 1.2*; SIRT5 inh: 4.7; DENV2 CPE: -5.8

Results for COc1ccc(S(=O)(=O)N(C)C[C@H]2OCCCC[C@H](C)Oc3ccc(N(C)C)cc3C(=O)N([C@@H](C)CO)C[C@H]2C)cc1 ?
Xi reactivation: 0.3

What do the screens show for `COc1ccc(CN2C[C@@H](C)[C@H](OC)CN(C)C(=O)c3ccc(NC(C)=O)cc3OC[C@H]2C)cc1`?
FGF22 binding: -0.4; DENV2 CPE: -7.6

What do the screens show for `CCOP(=O)(OCC)c1nc(-c2cccc3ccccc23)oc1N1CCOCC1`?
Xi reactivation: 0.1; FN deposition inh: 10.2; ARNT-TACC3 inh: -25.8

What do the screens show for `O=C1c2ccccc2[C@@H]2C[C@@H](O)[C@H](Nc3cccc4ccccc34)CCN12`?
Xi reactivation: -0.1; ARNT-TACC3 inh: 2.8; FGF22 binding: -0.2; SIRT5 inh: -0.9; DENV2 CPE: 26.0*

What do the screens show for `COc1ccc(S(=O)(=O)Nc2ccc3c(c2)C(=O)N([C@@H](C)CO)C[C@@H](C)[C@H](CN(C)C(=O)NC(C)C)OCCCC[C@@H](C)O3)cc1`?
Xi reactivation: -0.9; ARNT-TACC3 inh: -5.0; FGF22 binding: -0.4; SIRT5 inh: 0.2; DENV2 CPE: 4.5

How did COC(=O)C[C@@H]1OC[C@H](Cc2ccccc2)N1S(=O)(=O)c1ccc(C)cc1 do in these assays?
Xi reactivation: 0.2; FN deposition inh: 7.7; FGF22 binding: -0.1; SIRT5 inh: 0.4; DENV2 CPE: 20.6*

How did CC(C)CC#Cc1ccc2c(c1)O[C@@H](CN(C)C)[C@@H](C)CN([C@H](C)CO)S2(=O)=O do in these assays?
Xi reactivation: 0.3; FN deposition inh: 9.5; ARNT-TACC3 inh: -25.5; FGF22 binding: -0.2; SIRT5 inh: -2.4; DENV2 CPE: 9.7

How did Nc1nc(SCC(=O)N2CCN(c3ccccc3)CC2)n[nH]1 do in these assays?
Xi reactivation: 0.2; FN deposition inh: 3.7; ARNT-TACC3 inh: -4.4; FGF22 binding: 0.6; SIRT5 inh: -1.4; DENV2 CPE: 12.7

What do the screens show for `Cc1cc2ncc(C(=O)Nc3ccccc3)c(C)n2n1`?
ARNT-TACC3 inh: -3.6

How did Nc1c(/C=C2/C=CC(=O)C(O)=C2)c(=O)nc2sc(CC(=O)N3CCOCC3)nn12 do in these assays?
Xi reactivation: 0.0; FN deposition inh: -3.7; ARNT-TACC3 inh: 7.9; FGF22 binding: -0.1; SIRT5 inh: 34.1*; DENV2 CPE: 30.8*

How did CCCCc1nc2sc3c(=O)n(N)cnc3c2c2c1CCC2 do in these assays?
Xi reactivation: 0.3; FN deposition inh: -5.7; ARNT-TACC3 inh: 0.4; FGF22 binding: 43.2*; SIRT5 inh: 6.4; DENV2 CPE: -2.3

What do the screens show for `O=C(CSc1nnc2c(n1)[nH]c1ccccc12)Nc1ccc(S(=O)(=O)Nc2ncccn2)cc1`?
Xi reactivation: 0.0; FN deposition inh: -4.8; ARNT-TACC3 inh: 49.2*; FGF22 binding: 0.1; SIRT5 inh: -1.3; DENV2 CPE: 1.9

What do the screens show for `C[C@@H]1CCCCO[C@@H](CN(C)S(=O)(=O)c2cccs2)[C@H](C)CN([C@H](C)CO)C(=O)c2cc(NC(=O)Nc3ccccc3)ccc2O1`?
Xi reactivation: 0.0; FN deposition inh: -3.4; ARNT-TACC3 inh: 3.5; FGF22 binding: 0.1; SIRT5 inh: 7.5; DENV2 CPE: 60.3*

How did COCC#Cc1ccc([C@@H]2[C@@H](CO)N3CCCCN(S(=O)(=O)c4ccccc4F)C[C@@H]23)cc1 do in these assays?
ARNT-TACC3 inh: -2.3; FGF22 binding: 0.0; SIRT5 inh: 4.0; DENV2 CPE: 21.0*

How did COc1ccccc1CNC(=O)C[C@H]1C=C[C@H](NC(C)=O)[C@H](CO)O1 do in these assays?
Xi reactivation: -0.4; FN deposition inh: -7.2; ARNT-TACC3 inh: 4.7; FGF22 binding: 0.0; SIRT5 inh: 1.2; DENV2 CPE: -5.3

How did O=C(NCC1CC1)[C@H]1[C@H](CO)[C@H]2Cn3c(cccc3=O)[C@H]2N1Cc1cncnc1 do in these assays?
Xi reactivation: -0.1; ARNT-TACC3 inh: -1.8; FGF22 binding: 0.0; SIRT5 inh: 2.5; DENV2 CPE: -4.3
